In ChEMBL document CHEMBL3108709, “Diversity-oriented synthesis yields a new drug lead for treatment of chagas disease” (ACS Med Chem Lett, 2014):
≈ marks a conversion by molar mass, not a printed value. Calls of active or inactive are those of the source. No cut-off for these calls is given here.

Columns and labels:
Trypanosoma cruzi [1] = assay: Antitrypanosomal activity against Trypanosoma cruzi Tulahuen infected in mouse NIH/3T3 cells assessed as multimode parasite growth inhibition after 4 days by beta-galactosidase reporter gene assay; type: functional, organism-based; details: NIH3T3, 96 h
Method in brief: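 Recombinant Tulahuen T. cruzi stably expressing a beta-galactosidase reporter, cocultured with mouse NIH/3T3 fibroblast host cells. Compounds added to host cells before infection with parasites; growth inhibition read by reporter; IC50 in nM.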

[2] = Solubility of the compound in phosphate buffer saline; type: physicochemical
Trypanosoma cruzi [3] = assay: Antitrypanosomal activity against amastigote stage of Trypanosoma cruzi Tulahuen infected in rat L6 cells assessed as parasite growth inhibition after 96 hrs by beta-galactosidase reporter gene assay; type: functional, organism-based; details: L6, 96 h
Plasma = assay: Metabolic stability in human plasma; type: ADME, cell-free
[4] = Metabolic stability in mouse microsomes assessed as compound remaining at 1 uM after 1 hr; type: ADME, Microsome; details: read-out: Stability
Method in brief: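 Mouse liver microsomes incubated 1 h with compound at 1 μM; result expressed as percent of compound remaining.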

Trypanosoma cruzi [5] = assay: Trypanocidal activity against Trypanosoma cruzi CA-I/72 infected in BESM cells assessed as parasite re-emergence at 370 nM treated for 29 days measured after 36 days; type: functional, organism-based
Method in brief: (§1)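 T. cruzi-infected bovine embryo skeletal muscle (BESM) cells treated with varying compound concentrations for 20 or 29 days, compound refreshed every other day, then followed up to 36 days post-treatment. Trypomastigote emergence into medium checked visually daily through treatment and post-treatment phases; no re-emergence taken as trypanocidal, delayed emergence as trypanostatic.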

Trypanosoma cruzi [6] = assay: Trypanocidal activity against Trypanosoma cruzi CA-I/72 infected in BESM cells assessed as parasite re-emergence at 370 nM measured over 29 days of drug treatment; type: functional, organism-based; method in brief: as §1
Trypanosoma cruzi [7] = assay: Trypanocidal activity against Trypanosoma cruzi CA-I/72 infected in BESM cells assessed as parasite re-emergence at 40 nM measured over 29 days of drug treatment; type: functional, organism-based; method in brief: as §1
Trypanosoma cruzi [8] = assay: Trypanocidal activity against Trypanosoma cruzi CA-I/72 infected in BESM cells assessed as parasite re-emergence at 40 nM treated for 29 days measured after 36 days; type: functional, organism-based; method in brief: as §1
[9] = Plasma protein binding in human; type: ADME, cell-free; details: read-out: PPB (converted)
Trypanosoma cruzi [10] = assay: Trypanocidal activity against Trypanosoma cruzi CA-I/72 infected in BESM cells assessed as parasite re-emergence at 6.6 uM measured over 20 days of drug treatment; type: functional, organism-based; method in brief: as §1
Trypanosoma cruzi [11] = assay: Trypanocidal activity against Trypanosoma cruzi CA-I/72 infected in BESM cells assessed as parasite re-emergence at 6.6 uM treated for 20 days measured after 37 days; type: functional, organism-based; method in brief: as §1
[12] = Fraction unbound in human plasma; type: ADME, cell-free

Cc1cccc(CN(C)C[C@H]2Oc3c(NC(=O)c4ccncc4)cccc3C(=O)N([C@@H](C)CO)C[C@@H]2C)c1
IC50 (Trypanosoma cruzi [1]): 0.001 µM

C[C@H]1CN([C@@H](C)CO)C(=O)c2cccc(NC(=O)c3ccncc3)c2O[C@@H]1CN(C)Cc1ccc(Cl)c(Cl)c1
solubility [2]: 64 µM (≈ 36.6 µg/mL) | IC50 (Trypanosoma cruzi [3]): 0.083 µM | IC50 (Trypanosoma cruzi [1]): < 0.001 µM

C[C@H](CO)N1C[C@H](C)[C@H](CN(C)Cc2ccc(Oc3ccccc3)cc2)Oc2c(NC(=O)c3ccncc3)cccc2C1=O
solubility [2]: 98 µM (≈ 58.3 µg/mL) | IC50 (Trypanosoma cruzi [3]): 0.075 µM | Stability (Plasma): Unstable | remaining at 1 h, 1 µM [4]: < 1% | Activity (Trypanosoma cruzi [5]): Active | Activity (Trypanosoma cruzi [6]): Active | IC50 (Trypanosoma cruzi [1]): 0.016 µM

C[C@H]1CN([C@@H](C)CO)C(=O)c2cccc(NC(=O)c3ccncc3)c2O[C@@H]1CN(C)Cc1ccncc1
solubility [2]: 100 µM (≈ 50.4 µg/mL) | IC50 (Trypanosoma cruzi [1]): > 32 µM

CC(C)N1C[C@H](C)[C@@H](CN(C)Cc2ccc(Oc3ccccc3)cc2)Oc2c(NC(=O)c3ccncc3)cccc2C1=O
IC50 (Trypanosoma cruzi [3]): 0.288 µM | IC50 (Trypanosoma cruzi [1]): 0.001 µM

C[C@@H]1CN([C@H](C)CO)C(=O)c2cccc(NC(=O)c3ccncc3)c2O[C@H]1CN(C)Cc1ccc(Oc2ccccc2)cc1
solubility [2]: 1 µM (≈ 0.595 µg/mL) | Activity (Trypanosoma cruzi [7]): Active | IC50 (Trypanosoma cruzi [3]): 0.022 µM | remaining at 1 h, 1 µM [4]: 1% | IC50 (Trypanosoma cruzi [1]): 0.005 µM | Activity (Trypanosoma cruzi [8]): Active | fraction unbound [9]: 0.01

C[C@H]1CN([C@@H](C)CO)C(=O)c2cccc(NC(=O)c3ccncc3)c2O[C@@H]1CN(C)Cc1ccccc1Cl
IC50 (Trypanosoma cruzi [1]): 0.165 µM

O=C(Cn1ccnc1[N+](=O)[O-])NCc1ccccc1
Activity (Trypanosoma cruzi [10]): Active | Activity (Trypanosoma cruzi [11]): Active

CC(C)N1C[C@H](C)[C@@H](CN(C)Cc2ccc(Oc3ccccc3)cc2)Oc2c(NC(=O)c3cccnc3)cccc2C1=O
IC50 (Trypanosoma cruzi [1]): 0.045 µM

CC(C)N1C[C@H](C)[C@@H](CN(C)Cc2ccc(Cl)cc2)Oc2c(NC(=O)c3ccncc3)cccc2C1=O
IC50 (Trypanosoma cruzi [3]): 0.061 µM | IC50 (Trypanosoma cruzi [1]): 0.001 µM

C[C@H]1CN([C@@H](C)CO)C(=O)c2cccc(NC(=O)c3ccncc3)c2O[C@@H]1CN(C)Cc1ccccc1C(F)(F)F
IC50 (Trypanosoma cruzi [1]): 0.034 µM

CC(C)N1C[C@H](C)[C@@H](CN(C)Cc2ccc(Oc3ccccc3)cc2)Oc2c(NC(=O)C3CCNCC3)cccc2C1=O
IC50 (Trypanosoma cruzi [1]): 1 µM

CC(C)N1C[C@H](C)[C@@H](CN(C)Cc2cccc(Cl)c2)Oc2c(NC(=O)c3ccncc3)cccc2C1=O
IC50 (Trypanosoma cruzi [1]): 0.002 µM

CC(C)N1C[C@H](C)[C@@H](CN(C)Cc2ccccc2)Oc2c(NC(=O)c3ccncc3)cccc2C1=O
IC50 (Trypanosoma cruzi [1]): < 0.001 µM

C[C@H]1CN([C@@H](C)CO)C(=O)c2cccc(NC(=O)c3ccncc3)c2O[C@@H]1CN(C)Cc1c(Cl)cccc1Cl
IC50 (Trypanosoma cruzi [1]): 0.445 µM

Cc1ccc(CN(C)C[C@H]2Oc3c(NC(=O)c4ccncc4)cccc3C(=O)N([C@@H](C)CO)C[C@@H]2C)cc1
IC50 (Trypanosoma cruzi [1]): 0.014 µM

COc1cccc(CN(C)C[C@H]2Oc3c(NC(=O)c4ccncc4)cccc3C(=O)N([C@@H](C)CO)C[C@@H]2C)c1
IC50 (Trypanosoma cruzi [1]): 0.057 µM

CC(C)N1C[C@H](C)[C@@H](CN(C)Cc2ccc(Oc3ccccc3)cc2)Oc2c(NC(=O)C3CCN(C)CC3)cccc2C1=O
IC50 (Trypanosoma cruzi [1]): 1.2 µM

COc1ccccc1CN(C)C[C@H]1Oc2c(NC(=O)c3ccncc3)cccc2C(=O)N([C@@H](C)CO)C[C@@H]1C
IC50 (Trypanosoma cruzi [1]): 0.078 µM

C[C@H]1CN([C@@H](C)CO)C(=O)c2cccc(NC(=O)c3ccncc3)c2O[C@@H]1CN(C)Cc1cc(Cl)cc(Cl)c1
IC50 (Trypanosoma cruzi [1]): 0.01 µM

C[C@H]1CN([C@@H](C)CO)C(=O)c2cccc(NC(=O)c3ccncc3)c2O[C@H]1CN(C)Cc1ccc(Oc2ccccc2)cc1
solubility [2]: 93 µM (≈ 55.3 µg/mL) | Activity (Trypanosoma cruzi [7]): Active | IC50 (Trypanosoma cruzi [3]): 0.059 µM | remaining at 1 h, 1 µM [4]: < 1% | IC50 (Trypanosoma cruzi [1]): 0.023 µM | Activity (Trypanosoma cruzi [8]): Active | fraction unbound [9]: 0.05 | fraction unbound [12]: 0.05
